Screening results deposited in PubChem by Broad Institute.
T cruzi growth-1: blocks T. cruzi growth in NIH3T3 culture; T. cruzi beta-gal in NIH3T3, GalScreen luminescence, 90 h; inhibition, % at 8.34 µM; hit rate 5.9% among 77,000; AID 624255;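 active = mean inhibition above about 93%, with at least 55% of replicates each passing it, limit read from the data, passing the limit was not always enough; inconclusive = only one of those two conditions holds; inactive = neither condition holds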
KDM4C inh: KDM4C (human) demethylase inhibition | Q9H3R0 | GST-KDM4C 2-372, H3K9me3 peptide, LANCE TR-FRET | inhibition, % at 12.5 µM | hit rate 0.15% among 96,000 | AID 720574;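 active = mean replicate inhibition above about 25%, with at least 55% of replicates also reaching it, limit read from the data, passing the limit was not always enough; inconclusive = only one of those two conditions met; inactive = neither condition met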
Target sequence (Q9H3R0 2-372 limits assumed): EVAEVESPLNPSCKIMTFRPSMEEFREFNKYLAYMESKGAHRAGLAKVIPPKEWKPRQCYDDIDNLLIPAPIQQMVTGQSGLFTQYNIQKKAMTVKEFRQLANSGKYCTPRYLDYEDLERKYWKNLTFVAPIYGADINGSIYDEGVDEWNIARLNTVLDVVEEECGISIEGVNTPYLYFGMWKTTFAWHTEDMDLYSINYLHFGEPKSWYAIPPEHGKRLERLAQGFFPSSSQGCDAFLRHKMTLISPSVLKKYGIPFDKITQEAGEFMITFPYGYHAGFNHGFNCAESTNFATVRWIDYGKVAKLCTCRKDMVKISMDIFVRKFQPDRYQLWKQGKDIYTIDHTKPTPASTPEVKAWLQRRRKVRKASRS
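System – N-terminal GST-fused human GASC-1 (KDM4C) fragment, residues 2-372 · Input – enzyme final amount 10 nM · Technique – LANCE TR-FRET, Eu antibody, ULight-streptavidin, EDTA, ex 340 nm, em 618/671 nm · Medium – HEPES buffer, pH 7.5, plus ascorbate · Incubation – enzyme reaction 30 min, then detection 60 min, both room temperature · Reagent – H3K9me3 peptide with Fe(II)/2OG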
IDH1 mut inh: blocks human IDH1 R132H reductase activity; diaphorase/resazurin fluorescence, 60 min; inhibition, % at 10 µM; hit rate 0.18% among 70,000; AID 624101; in the data active = inhibition above about 34%; inconclusive = no clear call, values can overlap the other calls; inactive = below about 11%;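 also: 0% = DMSO and 100% = no enzyme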
Pf Dd2 growth: P. falciparum Dd2 growth inhibition. hit rate 2.3% among 94,000. SYBR Green, 72 h; hits give low values. activity change, % at 10 µM; in the data active = activity change below about -80%; inconclusive = no clear call, values can overlap the other calls
T cruzi growth-2: blocks T. cruzi growth in NIH3T3 host cells | inhibition, % at 8.35 µM | AID 651739 | hit rate 72% among 5,600 | shares compounds with T cruzi growth-1 | T. cruzi beta-gal in NIH3T3, GalScreen luminescence, 90 h;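 active = mean replicate inhibition above about 95% and at least 55% of replicates individually reaching it, limit read from the data; inconclusive = only one of the two criteria is met; inactive = neither criterion is met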
T cruzi growth-3: blocks T. cruzi growth in NIH3T3 host cells | shares compounds with T cruzi growth-1 | T. cruzi beta-gal in NIH3T3, GalScreen luminescence, 90 h | inhibition, % at 2.09 µM | hit rate 21% among 5,600 | AID 651740;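 active = mean inhibition above about 95%, with at least 55% of replicates also reaching it, limit read from the data; inconclusive = meets just one of the two conditions; inactive = meets neither condition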;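 also: plate controls were neutral control median for no effect and positive control median for full effect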
3T3 cytotox: NIH/3T3 (mouse) viability loss; shares compounds with T cruzi growth-1; NIH/3T3 viability, CellTiter-Glo ATP luminescence, 90 h; cytotoxicity (signal decrease), % at 8.35 µM; hit rate 14% among 5,600; AID 651742;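 active = mean signal decrease across replicates above about 35% based on untreated-well scatter, with enough replicates individually passing, limit read from the data; inconclusive = no rule stated though some were filed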;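 also: 0% = median of neutral control wells and 100% = median of positive control wells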
NIH3T3 tox 2: kills mouse NIH/3T3 fibroblasts | hit rate 56% among 5,600 | shares compounds with T cruzi growth-1 | NIH/3T3 viability, CellTiter-Glo ATP luminescence, 90 h | inhibition, % at 24.9 µM;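 active = mean loss of cell viability signal at or above a set limit, and enough replicates individually reaching it; inconclusive = meets only the mean limit or only the replicate share; inactive = meets neither condition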;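 also: 0% = median of neutral control wells and 100% = median of positive control wells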
Numbers without * were called inactive; u = inconclusive; x = no result given. In the library only some 5.9% were active in any assay of this set; here they are far more common.

SMILES	T cruzi growth-1	KDM4C inh	IDH1 mut inh	Pf Dd2 growth	T cruzi growth-2	T cruzi growth-3	3T3 cytotox	NIH3T3 tox 2
COc1ccc(C(=O)CSc2nnc(-c3ccccc3Cl)n2-c2ccccc2)cc1	x	x	0.8	x	x	x	x	x
CC1(C)CC(n2c(SCC(=O)c3ccc(Cl)cc3)nc3ccccc3c2=O)CCO1 (stereo not given)	x	x	0.4	x	x	x	x	x
CCCN(C)C[C@H]1OCCCC[C@@H](C)Oc2ccc(NS(=O)(=O)c3ccc(C)cc3)cc2C(=O)N([C@H](C)CO)C[C@@H]1C	90.5	2.5	1.4	-52.3	x	x	x	x
C[C@@H]1CCCCO[C@H](CN(C)S(=O)(=O)c2ccc(F)cc2)[C@@H](C)CN([C@@H](C)CO)C(=O)c2cc(NC(=O)Nc3ccc(F)cc3)ccc2O1	100.1*	0.4	-10.8	-65.9	108.1*	45.7	9.8	50.9*
C[C@@H]1CN([C@@H](C)CO)C(=O)c2cc(NS(=O)(=O)c3ccccc3)ccc2O[C@@H](C)CCCCO[C@@H]1CN(C)C(=O)Nc1ccc(C(F)(F)F)cc1	u	0.9	x	-76.2	104.5*	74.2	20.3	43.2*
COc1ccccc1C#Cc1ccc([C@@H]2[C@@H](CO)N3CCCCN(C(=O)C4CCCC4)C[C@@H]23)cc1	116.5*	x	x	13.1	102.3*	98.3*	-19.2	104.6*
CNC[C@H]1OCc2cn(nn2)CCCC(=O)N([C@H](C)CO)C[C@H]1C	u	3.7	-0.7	5.0	59.2	-4.6	-8.2	0.3
Cc1ccc(-c2ccc([C@H]3[C@@H](CO)N4CCCCN(C(=O)Nc5ccccc5)C[C@@H]34)cc2)cc1	118.1*	-1.9	x	28.6	106.2*	85.8	9.9	77.7*
C[C@@H]1CCCCO[C@@H](CN(C)Cc2ccc(C(=O)O)cc2)[C@H](C)CN([C@H](C)CO)C(=O)c2cc(NC(=O)Nc3ccc(C(F)(F)F)cc3)ccc2O1	42.5	17.3	2.3	23.0	x	x	x	x
COc1ccc(CN(C)C[C@@H]2OCCCC[C@H](C)Oc3ccc(NC(=O)Nc4ccc(OC)cc4)cc3C(=O)N([C@H](C)CO)C[C@@H]2C)cc1	99.3*	x	-0.7	-65.4	103.9*	104.8*	17.1	104.5*
Cc1ccccc1N(CC(=O)O)S(=O)(=O)c1ccc(Cl)cc1	x	x	-0.3	x	x	x	x	x
O=C(C1CCCC1)N1CCCCN2[C@H](CO)[C@@H](c3ccc(-c4cccc(F)c4)cc3)[C@@H]2C1	103.7*	x	x	-21.9	98.2*	115.4*	41.5*	106.3*
CCCC#Cc1ccc2c(c1)O[C@@H](CN(C)Cc1ccc3c(c1)OCO3)[C@@H](C)CN([C@@H](C)CO)S2(=O)=O	126.3*	-1.0	-1.3	-75.0	88.7	102.5*	29.3	104.5*
CN1c2ccc(-c3ccccc3)cc2[C@H]2[C@H](CCN2C(=O)Cc2cccnc2)[C@H]1CO	u	0.8	x	6.0	99.0*	75.7	-10.9	-6.5
O=C(C[C@H]1CC[C@@H]2[C@H](COC[C@H](O)CN2Cc2ccc(Oc3ccccc3)cc2)O1)Nc1nccs1	133.1*	2.3	x	-31.1	103.1*	33.6	1.4	52.3*
C[C@@H]1CN([C@@H](C)CO)C(=O)c2cc(NC(=O)Nc3cccc4ccccc34)ccc2O[C@H]1CN(C)Cc1ccc(C(F)(F)F)cc1	96.4*	-0.5	x	8.7	106.2*	77.5	21.1	21.0
COc1cc(CN2C[C@@H]3N[C@H](C2)C3c2ccc(-c3cncnc3)cc2)cc(OC)c1 (stereo not given in full)	x	1.0	x	-11.7	x	x	x	x
COc1ccc(C#Cc2cnc3c(c2)C(=O)N([C@@H](C)CO)C[C@H](C)[C@@H](CN(C)C(=O)Nc2cccc(OC)c2)O3)cc1	42.1	-4.0	x	-5.4	x	x	x	x
Cc1ccc(S(=O)(=O)N(C)C[C@H]2OCCCC[C@H](C)Oc3ccc(NS(=O)(=O)c4ccc(F)cc4)cc3C(=O)N([C@@H](C)CO)C[C@@H]2C)cc1	114.6*	-1.4	x	-70.9	104.4*	83.8	-21.9	-23.0
O=C(NCc1ccco1)c1cc(-c2cccnc2)nc2ccc(Br)cc12	x	x	0.1	x	x	x	x	x
C[C@@H]1CN([C@@H](C)CO)S(=O)(=O)c2ccc(C3=CCCCC3)cc2O[C@H]1CN(C)Cc1ccccc1	121.2*	0.5	1.6	-52.0	93.1	110.4*	82.8*	103.6*
